Measurements of several laboratories.
Lines come from different studies, so protocols differ.
LCK phosphorylated: Tyrosine-protein kinase Lck, phosphorylated (LCK, Homo sapiens, UniProt P06239)
LCK: Tyrosine-protein kinase Lck (LCK, Homo sapiens, UniProt P06239)

Structure (SMILES)	target	assay	setting	endpoint	result
CNC(=O)c1cc2c(Oc3ccc(NC(=O)C4(C(=O)Nc5ccc(F)cc5)CC4)cc3)ccnc2cc1OC	LCK phosphorylated	enzyme activity, inhibitor, radiometric	1 µM	inhibition	97%
O=C(Nc1cccnn1)N1CC(C/C=C/c2cncc(Oc3ccc(C(F)(F)F)cn3)n2)C1	LCK	cell-free assay, competition with immobilised ligand	1 µM	remaining binding	100%
FC(F)(F)Oc1cccc(-c2cnc3ccc(-c4ccncc4)nn23)c1	LCK	enzyme activity, inhibitor, radiometric	5 µM	activity vs control	25%
O=C(O)c1cc(-c2ccc(C3CCNCC3)cc2)c2ccc(-c3ccc(C(F)(F)F)cc3)cc2c1	LCK	cell-free assay, competition with immobilised ligand	1 µM	remaining binding	100%
COc1cc2ncnc(Nc3ccc(Oc4ccccc4)c(C)c3C)c2cc1OC	LCK	enzyme activity, inhibitor	1 µM	inhibition	83%
Cc1cc(-n2nc(Cc3cc(F)cc(C(F)(F)F)c3)nc2C)ccc1C(N)=O	LCK	cell-free assay, competition with immobilised ligand	1 µM	remaining binding	100%
Cc1cnn2ncc(-c3ccnc(N(C)C)n3)c2c1	LCK	cell-free assay	1 µM	remaining signal	100%
CNCc1ccc(-c2cc(-c3nc(-c4ccc(S(=O)(=O)C(C)C)cc4)cnc3N)on2)cc1	LCK	enzyme activity, inhibitor	0.4 µM	inhibition	42%
CSc1nc(C)c(-c2ccnc(Nc3ccc(N4CCOCC4)cc3)c2)[nH]1	LCK	enzyme activity, inhibitor	10 µM	inhibition	15.8%
C[C@H](NC(=O)c1cnc2n1[C@](C)(Cc1ccc(C#N)cc1)C(=O)N2c1cc(Cl)c(F)c(Cl)c1)C(=O)NC1(c2ccccn2)CC1	LCK	cell-free assay, competition with immobilised ligand	1 µM	remaining binding	100%
CNC(=O)c1ccccc1Nc1cc(Nc2ccc(N3CCOCC3)cc2OC)ncc1C(F)(F)F	LCK	enzyme activity, inhibitor	1 µM	inhibition	> 50%
C=CC(=O)Nc1cc(Nc2nccc(Nc3cc(Cl)c(F)cc3C(C)(C)O)n2)c(OC)cc1N1CC[C@@H](N(C)C)C1	LCK	enzyme activity, inhibitor	1 µM	inhibition	37%
Cc1ccc(C(=O)NCc2ccsc2)cc1C#Cc1cn(C(C)C)c2ncnc(N)c12	LCK phosphorylated	enzyme activity, inhibitor	1 µM	activity vs control	2%
CCCS(=O)(=O)Nc1ccc(F)c(C(=O)c2c[nH]c3ncc(-c4ccc(Cl)cc4)cc23)c1F	LCK	enzyme activity, inhibitor	1 µM	inhibition	< 10%
NS(=O)(=O)c1cc(NC(=O)Cc2ccccc2)ccc1Oc1cccc(Cl)c1	LCK	cell-free assay, competition with immobilised ligand	1 µM	remaining binding	70%
O=C1c2ccccc2-c2n[nH]c3cccc1c23	LCK	enzyme activity, inhibitor	0.5 µM	activity vs control	97.1%
CN(C)CC#Cc1ccc(OCCCc2sc(N3CCc4cccc(C(=O)Nc5nc6ccccc6s5)c4C3)nc2C(=O)O)c(F)c1	LCK	cell-free assay, competition with immobilised ligand	1 µM	remaining binding	100%
CC(C)(C)n1nc(Cc2cccc3ccccc23)c2c(N)ncnc21	LCK	enzyme activity, inhibitor	0.5 µM	activity vs control	80.4%
N[C@H]1CCN(c2nccc(-c3cnn4ncccc34)n2)C1	LCK	cell-free assay	1 µM	remaining signal	90%
Cc1ccc(Nc2nccc(N(C)c3ccc4c(C)n(C)nc4c3)n2)cc1S(N)(=O)=O	LCK	enzyme activity, inhibitor	0.3 µM	inhibition	59%
C[C@@H]1CN(c2cc(-c3nn(C)c4ccc(OC5(C)CC5)cc34)ncn2)C[C@H](C)O1	LCK	cell-free assay, competition with immobilised ligand	1 µM	remaining binding	94%
Cc1cc(NC(=O)c2cccc3cc(-c4cccc5[nH]nc(N)c45)ccc23)ccc1F	LCK	enzyme activity, inhibitor	0.1 µM	activity vs control	90%
CCS(=O)(=O)c1cc2cc(C[C@](O)(CC(C)(C)c3ccc(F)cc3C(N)=O)C(F)(F)F)[nH]c2cn1	LCK	cell-free assay, competition with immobilised ligand	1 µM	remaining binding	100%
CN(C)C1CCN(CC#Cc2nn(C3CCCC3)c3nc(NCc4ccccc4)ncc23)C1 (stereo not drawn)	LCK	enzyme activity, inhibitor, FRET	0.1 µM	inhibition	17%
